Results reported in ChEMBL document CHEMBL4680071, “Structure guided generation of thieno[3,2-d]pyrimidin-4-amine Mycobacterium tuberculosis bd oxidase inhibitors” (RSC Med Chem, 2021).

Experiments:
[1] = Inhibition of cytochrome-bd oxidase in Mycobacterium tuberculosis H37Rv assessed as replicating ATP by measuring ATP depletion incubated for 15 hrs in absence of Q203 by BacTiter-Glo luminescence assay
Method in brief: (§1)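 Cultures grown in Middlebrook 7H9 with 0.05% Tween 80, 0.5% glycerol, BSA fraction V, D-glucose and NaCl. Cells pelleted, resuspended in glycerol-free medium at about 10^7 CFU/mL, added to compound dilutions. Plates incubated 15 h at 37°C. BacTiter-Glo reagent added, luminescence read after 12 min to give ATP level. IC50 from curve fitting.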

[2] = Inhibition of cytochrome-bd oxidase in Mycobacterium tuberculosis clinical isolate N0145 assessed as replicating ATP by measuring ATP depletion incubated for 15 hrs in absence of Q203 by BacTiter-Glo luminescence assay; method in brief: as §1
[3] = Inhibition of […] tuberculosis Erdman assessed as replicating ATP by measuring ATP depletion incubated for 15 hrs in presence of Q203 by BacTiter-Glo luminescence assay; set-up: species or system Mycobacterium tuberculosis str. Erdman; method in brief: as §1

Q: With COc1nc2ccc(Br)cc2cc1[C@@H](c1ccccc1)[C@@](O)(CCN(C)C)c1cccc2ccccc12 [BEDAQUILINE] as the compound, how does the IC50 [1] read?
A: 40 µM

Q: And the IC50 [2]?
A: 10 µM

Q: For CCc1nc(NCCCc2ccccc2)c2cc(C)sc2n1, which IC50 [3] is on record?
A: 83 nM

Q: Which IC50 [3] does the source give for CCCCNc1nc(CC)nc2sc(C)cc12 here?
A: 3200 nM
